Compound activity: PubChem BioAssay, SRMLSC
The entries come from a sample that favours hits as a whole.
HCT116 bCat-KO = beta-catenin-lacking colon tumor cell growth suppression; HCT116 beta-catenin knockout viability, CellTiter-Glo, 60 h; hits give low values; viability, % at 10 µM; 140,000 compounds, 1.5% hits;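 active = viability at or under a set limit, the compound median less 4 SD, cut at about 6% in these data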
HUVEC inhibit = inhibitors of human endothelial cell proliferation; HUVEC proliferation, CellTiter-Glo luminescence, 72 h; hits give low values; viability, % at 10 µM (by protocol); 86,000 compounds, 1.1% hits;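 active = viability at or below 30%; inactive = viability above 30%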
HCT116 PTEN-null = growth suppressors of cells with PTEN tumor suppressor deletion. viability, % at 10 µM. HCT116 PTEN-null viability, CellTiter-Glo, 60 h; hits give low values. 140,000 compounds, 1.2% hits;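 active = viability at or below a set limit, 4 SD under the median of all tested compounds, cut at about 3.7% in these data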;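 also: PTEN knockout HCT116 line with beta catenin targeted HCT116 as companion control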
H69AR inhibit = growth inhibitors of human H69AR lung tumor cells | H69AR lung tumor viability, ATP luminescence, 72 h; hits give low values | viability, % at 10 µM | 85,000 compounds, 6% hits;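 active = viability at or below 40%; inactive = viability above 40%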;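 also: multidrug resistant small cell line overexpressing MRP-1 efflux transporter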
Fibroblast inh = blocks proliferation of human lung fibroblasts. LL 47 human lung fibroblast viability, ATP luminescence; hits give low values. viability, % at 10 µM. 85,000 compounds, 1.1% hits;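 active = viability at or below 50% in the single dose screen; inactive = viability above 50%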;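 also: compound exposure lasted 72 h before the ATP readout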
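Material: Human LL 47 lung fibroblast cells | Input: 1,150 cells/well | Buffer or medium: IMEM plus 15% FBS | Compound dosing: 0.1% DMSO in all compound wells | Times: Overnight cell rest, 72 h compound treatment at 37 °C | Signal: CellTiter-Glo luminescence measuring cellular ATP | Measure: % viability versus median cells-only luminescence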
Each line names hits and unclear results; the compound was inactive in the other large screens.

CC(C)N1C(=O)/C(=C\c2nc3ccccc3c(=O)n2-c2ccccc2)c2ccccc21	HCT116 PTEN-null 3.1 (no result: HUVEC inhibit, H69AR inhibit, Fibroblast inh)
CCOc1ccc(C2C=C(c3ccc(C)cc3)Nc3nnnn32)cc1 (centres undefined)	HUVEC inhibit 22, H69AR inhibit 2.2
CN(C)[C@@H]1CCC[C@@H]1OC(=O)C(c1ccccc1)c1ccccc1	none (no result: HUVEC inhibit, H69AR inhibit, Fibroblast inh)
CC1CC(Nc2ccccc2)c2ccccc2N1C(=O)c1cccnc1 (centres undefined)	none
CCCCC(=O)Nc1sc2c(c1C(=O)OCC)CCC(C=O)=C2Cl	HCT116 bCat-KO 1.4, HCT116 PTEN-null 1.1 (no result: HUVEC inhibit, H69AR inhibit, Fibroblast inh)
COc1ccc(CNC(=O)c2sc3nc4c(c(C(F)(F)F)c3c2N)CCC4)cc1	none (no result: HUVEC inhibit, H69AR inhibit, Fibroblast inh)
COc1ccc(S(=O)(=O)N2CCCN(CC(=O)Nc3ccc4c(c3)OCO4)CC2)cc1	none
COc1ccc(Cc2nc(-c3ccc(NC(=O)c4cccnc4)cc3)no2)cc1	H69AR inhibit 6.0
CC[n+]1c(/C=C(\C)Nc2ccccc2)sc2ccccc21	none (no result: HUVEC inhibit, H69AR inhibit, Fibroblast inh)
N#Cc1c(-c2ccccc2)ccnc1Oc1ccccc1	none (no result: HUVEC inhibit, H69AR inhibit, Fibroblast inh)
COc1cc(N2C(=O)NC3CC2(C)Oc2ccc(Br)cc23)cc(OC)c1OC (centres undefined)	none (no result: HCT116 bCat-KO, HCT116 PTEN-null)
COc1ccc(CCC(=O)N2CCN(C3CCCCC3)CC2)cc1	Fibroblast inh 17
COC(=O)c1ccc2c(c1)C(C)(C)C(/C=C/c1ccc(O)cc1)=[N+]2C	HCT116 bCat-KO 1.9, HCT116 PTEN-null 1.7 (no result: HUVEC inhibit, H69AR inhibit, Fibroblast inh)
C[C@@H]1C[C@H](Nc2ccccc2)c2ccccc2N1C(=O)c1cccnc1	H69AR inhibit 20
Cc1cc(=O)n2[nH]c(C)c(-c3ccc(Cl)cc3)c2n1	H69AR inhibit 36
CCCC(=O)N=C1SC2CS(=O)(=O)CC2N1c1ccc(-c2nc3ccc(C)cc3s2)cc1 (centres undefined)	none (no result: HUVEC inhibit, H69AR inhibit, Fibroblast inh)
O=C(COc1ccc2oc(-c3ccccc3)cc(=O)c2c1)Nc1ccccc1	none (no result: HUVEC inhibit, H69AR inhibit, Fibroblast inh)
COc1ccc(C(NC(=O)C2CCCCC2)c2c(O)ccc3ccccc23)cc1 (centres undefined)	none (no result: HUVEC inhibit, H69AR inhibit, Fibroblast inh)
O=C1c2oc3ccc(Cl)cc3c(=O)c2C(c2cccc(Br)c2)N1CCO (centres undefined)	H69AR inhibit 26
CC(C)c1nc(SCC(=O)Nc2ccc3c(c2)OCCO3)c2c(=O)n(C)c(=O)n(C)c2n1	H69AR inhibit 31
O=C1c2ccccc2NC(c2ccc(Cl)cc2Cl)N1O (centres undefined)	HCT116 bCat-KO 3.5 (no result: H69AR inhibit)
CC1(C)OC(=O)N(CCc2ccccc2)C1(C)O (centres undefined)	none (no result: Fibroblast inh)
CCc1cccc(C)c1NC(=O)CO/N=C(\C)c1cc2ccccc2o1	none (no result: HUVEC inhibit, H69AR inhibit, Fibroblast inh)
COc1cnn(-c2ccccc2)c(=O)c1N(C)C	none
Cc1cc(=O)oc2cc(OS(C)(=O)=O)ccc12	none (no result: HUVEC inhibit, H69AR inhibit, Fibroblast inh)
Cc1csc2ncc(C(=O)Nc3ccccc3Cl)c(=O)n12	H69AR inhibit 29 (no result: HCT116 bCat-KO, HCT116 PTEN-null)
COC(=O)CCC(=O)Nc1sc(C)c(C)c1C(N)=O	H69AR inhibit 18.9
CC12CCC(C(=O)N(CC(O)CN3CCCCC3)C1=O)C2(C)C (centres undefined)	none (no result: HUVEC inhibit, H69AR inhibit, Fibroblast inh)
Cc1ccc(-n2nc(C)c(NC(=O)CCl)c2C)cc1C	none (no result: HUVEC inhibit, H69AR inhibit, Fibroblast inh)
COc1cc(/C=N/N=C(/N)c2nonc2N)cc(Br)c1OCc1cccc(C)c1	HUVEC inhibit 30
Cc1ccc(NCCC(=O)c2ccc(Br)cc2)cc1	none (no result: HUVEC inhibit, H69AR inhibit, Fibroblast inh)
CCOC(=O)c1sc(NC(=O)CCN2C(=O)c3cccc([N+](=O)[O-])c3C2=O)c(C(=O)OCC)c1C	none (no result: HUVEC inhibit, H69AR inhibit, Fibroblast inh)
CCOC(=O)c1[nH]c2c(c1C)C(=O)CC(c1ccc(OC)c(OC)c1)C2 (centres undefined)	none
CCCCn1c(SCC(=O)Nc2cc(C)on2)nc2ccccc2c1=O	none
CCOC(=O)c1ccc(N=CC2=C(O)CC(c3ccco3)CC2=O)cc1 (centres undefined)	none (no result: HCT116 bCat-KO, HCT116 PTEN-null, Fibroblast inh)
CCOC(=O)C1(c2nc(N)cs2)COC(=O)C1 (centres undefined)	none (no result: Fibroblast inh)
CCOc1ccc(C(=O)Nc2ccccc2N2CCCC2)cc1	H69AR inhibit 35.5
CCSc1ncnc2c1oc1ccccc12	none
CCN(CC)CCCN(C(=O)c1cccs1)c1nc(-c2ccc(OC)cc2)cs1	HUVEC inhibit 15, H69AR inhibit 29
